In publication PMC5515376 (Nature, 2016):
“Also recorded” adds a separate entry of the source. Where two headings read alike, the source gives them in different places.

Legend:
TM90C6B strain = assay: Growth inhibition, TM90C6B strain; format: cell-based, Plasmodium falciparum; details: TM90C6B strain (atovaquone resistant)
[1] = tested on: P. berghei (ANKA) liver stage; assay: In vitro P. berghei liver-stage assay; format: cell-based, Plasmodium berghei; details: read-out: EC50, liver stages; in vitro
Method in brief: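 HepG2 cells (~17,500 per well, in duplicate) were cultured 18–24 h, then the medium was exchanged and compound added. After 1 h, 4,000 P. berghei ANKA GFP–luc sporozoites per well were added, freshly dissected from A. stephensi mosquitoes. Plates were spun 10 min at 1,000 r.p.m. and incubated 48 h at 37 °C. Parasite load was read by Bright-Glo luminescence.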

recombinant human DHODH = recombinant human DHODH (Homo sapiens, UniProt Q02127); assay: Human DHODH biochemical assay
Method in brief: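 Recombinant human DHODH at 13 nM was tested against a 20-point inhibitor dilution series. Reactions contained 1 mM L-dihydroorotate (excess), 100 µM dodecylubiquinone as electron acceptor and 60 µM 2,6-dichloroindophenol as indicator, in 50 mM Tris-HCl pH 8.0, 150 mM KCl and 0.1% Triton X-100. Reactions ran 20 min at 25 °C and were read at OD600.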

[2] = tested on: PfscDHODH (P. falciparum line expressing S. cerevisiae DHODH); assay: Growth inhibition, PfscDHODH transgenic line; format: cell-based, Plasmodium falciparum; details: relative to Dd2
Method in brief: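 Asexual blood-stage parasites were cultured to 3–8% parasitaemia, counted on Giemsa smears, and diluted in medium to 2.0% parasitaemia and 2.0% haematocrit. This suspension was added to compound dispensed from DMSO, giving a final 1% parasitaemia and 1% haematocrit, with mefloquine as control. Plates were incubated for 72 h at 37 °C. Growth was read by SYBR Green I fluorescence in Tris/EDTA/saponin/Triton X-100 lysis buffer.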

[3] = tested on: P. falciparum CYTb^G33V strain; assay: Growth inhibition, P. falciparum CYTb^G33V mutant strain; format: cell-based, Plasmodium falciparum
P. falciparum Dd2 = assay: In vitro P. falciparum blood-stage growth inhibition assay; format: cell-based, Plasmodium falciparum
[4] = tested on: parasite cytosolic Na^+ concentration; assay: Parasite cytosolic Na+ concentration measurement; format: cell-based, Plasmodium falciparum; details: after treatment
hERG channel = hERG channel (Homo sapiens, UniProt Q12809); assay: hERG channel inhibition assay; format: cell-based; details: read-out: hERG IC50; IKr
Method in brief: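 hERG current was measured in hERG-expressing cell lines by automated patch clamp (QPatch-HTX).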

HepG2 cell line = assay: Mammalian cell cytotoxicity assay; format: cell-based, human
Method in brief: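 HepG2, A549 or HEK293 cells were grown in DMEM with 10% FBS and 1% antibiotic–antimycotic and tested mycoplasma-free. Cells (1 × 10^6) were seeded one day before treatment. They were exposed to ascending compound doses for 72 h, and viability was read by CellTiter-Glo.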

[5] = Metabolic stability assay, mouse liver microsomes; format: in vitro ADME
Method in brief: (§1)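 Liver microsomes (0.2 mg ml−1) were incubated with compound (0.5 and 5 µM) plus NADPH for 0, 10 and 90 min. Human microsomes or mouse CD-1 microsomes were used, as named in each line. Compound depletion was measured by LC–MS/MS and used to estimate Km, Vmax and half-life.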

[6] = Metabolic stability assay, human liver microsomes; format: in vitro ADME
Method in brief: as §1

Solubility assay in PBS = format: physicochemical; details: PBS pH 7.4 with 1% DMSO
Method in brief: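 Compound was prepared at 100 µM in triplicate, both in 100% DMSO and in PBS pH 7.4 with 1% DMSO. Samples were shaken at 750 r.p.m. for 18 h at room temperature. Analysis was by UPLC–MS with single-ion detection. PBS response was fitted to a two-point calibration built from the DMSO samples.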

[7] = Mouse pharmacokinetics assay; format: in vivo; details: CD-1 mice
Method in brief: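 Female CD-1 mice received single intravenous and oral doses. Parameters were estimated by non-compartmental analysis.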

[8] = read-out: PfDd2 EC50, asexual blood-stage parasites (Dd2), SAR table

hERG channel, sequence (Q12809 whole entry): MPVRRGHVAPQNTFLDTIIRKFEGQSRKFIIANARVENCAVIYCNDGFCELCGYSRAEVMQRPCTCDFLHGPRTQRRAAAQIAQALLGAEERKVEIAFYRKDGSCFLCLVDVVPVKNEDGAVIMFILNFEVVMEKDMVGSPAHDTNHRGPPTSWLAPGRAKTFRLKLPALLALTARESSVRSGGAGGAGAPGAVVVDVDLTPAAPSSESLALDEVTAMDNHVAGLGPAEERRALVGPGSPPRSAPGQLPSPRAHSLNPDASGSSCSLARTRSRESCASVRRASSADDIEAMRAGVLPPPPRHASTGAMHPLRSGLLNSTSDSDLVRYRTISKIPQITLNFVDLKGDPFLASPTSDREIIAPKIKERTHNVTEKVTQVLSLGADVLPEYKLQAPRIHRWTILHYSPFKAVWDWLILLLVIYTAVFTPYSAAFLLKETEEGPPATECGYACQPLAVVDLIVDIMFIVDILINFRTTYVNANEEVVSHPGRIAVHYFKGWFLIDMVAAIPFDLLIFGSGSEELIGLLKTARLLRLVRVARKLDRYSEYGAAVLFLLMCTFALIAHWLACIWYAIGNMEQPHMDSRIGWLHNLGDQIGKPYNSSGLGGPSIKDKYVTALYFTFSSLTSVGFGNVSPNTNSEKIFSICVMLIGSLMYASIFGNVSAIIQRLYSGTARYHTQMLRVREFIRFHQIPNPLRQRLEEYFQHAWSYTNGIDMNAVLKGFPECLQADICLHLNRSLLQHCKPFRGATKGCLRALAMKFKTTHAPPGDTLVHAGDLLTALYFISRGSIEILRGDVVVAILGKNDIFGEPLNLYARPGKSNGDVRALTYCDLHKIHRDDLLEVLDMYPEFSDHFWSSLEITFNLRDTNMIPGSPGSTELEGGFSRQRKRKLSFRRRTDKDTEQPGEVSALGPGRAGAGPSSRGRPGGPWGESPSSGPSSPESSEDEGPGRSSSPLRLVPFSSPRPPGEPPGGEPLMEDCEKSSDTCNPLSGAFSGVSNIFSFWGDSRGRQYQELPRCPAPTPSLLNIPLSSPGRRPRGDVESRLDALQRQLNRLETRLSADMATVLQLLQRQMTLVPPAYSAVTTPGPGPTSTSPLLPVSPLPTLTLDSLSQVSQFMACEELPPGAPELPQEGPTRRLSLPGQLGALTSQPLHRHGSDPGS
recombinant human DHODH, sequence (Q02127 whole entry): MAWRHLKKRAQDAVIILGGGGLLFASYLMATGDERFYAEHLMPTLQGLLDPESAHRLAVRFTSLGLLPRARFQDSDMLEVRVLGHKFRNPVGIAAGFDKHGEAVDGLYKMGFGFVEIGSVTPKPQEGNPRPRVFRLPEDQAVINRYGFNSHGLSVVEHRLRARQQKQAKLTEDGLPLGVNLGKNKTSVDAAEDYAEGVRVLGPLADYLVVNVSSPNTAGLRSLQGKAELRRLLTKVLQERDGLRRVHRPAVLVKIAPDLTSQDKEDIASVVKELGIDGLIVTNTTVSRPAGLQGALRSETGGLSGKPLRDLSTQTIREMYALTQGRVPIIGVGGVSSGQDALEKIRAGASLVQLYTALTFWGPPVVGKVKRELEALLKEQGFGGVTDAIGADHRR

## CCCNC(=O)N1[C@H](C#N)[C@H](c2ccc(C#Cc3cccc(F)c3)cc2)[C@H]1CO [BRD7539]
TM90C6B strain
  Change in potency: unaffected
[1]
  EC50: 15 nM
Recombinant human DHODH
  Inhibition of human DHODH orthologue: no inhibition
[2]
  Potency against PfscDHODH: markedly reduced potency; also recorded: selectively reduced potency
[3]
  Change in potency: unaffected
P. falciparum Dd2; read-out: EC50, asexual blood stages, in vitro
  EC50: 10 nM

## COc1ccc(NC(=O)N2CCCCCN3[C@H](CO)[C@H](c4ccc(C#Cc5ccccc5)cc4)[C@@H]3C2)cc1 [BRD0185]
P. falciparum Dd2; [8]
  EC50: 87 nM

## COc1ccc(NC(=O)N2CCCCN3[C@H](CN4CCC4)[C@H](c4ccc(C#Cc5ccccc5)cc4)[C@@H]3C2)cc1 [BRD8493]
P. falciparum Dd2; [8]
  EC50: 116 nM

## OC(c1cc(C(F)(F)F)nc2c(C(F)(F)F)cccc12)C1CCCCN1 (stereo not drawn) [mefloquine]
[4]
  Parasite cytosolic Na^+ concentration: constant

## COc1ccc(NC(=O)N2CCCCN3[C@H](CO)[C@H](c4ccc(C#Cc5ccccc5)cc4)[C@]3(CO)C2)cc1 [BRD2936]
P. falciparum Dd2; [8]
  EC50: 1870 nM

## COc1ccc(NC(=O)N2CCCCN3[C@H](COCCC(=O)O)[C@H](c4ccc(C#Cc5ccccc5)cc4)[C@@H]3C2)cc1 [BRD3316]
hERG channel
  IC50: > 10000 nM
HepG2 cell line; HepG2 cell line
  Cytotoxicity: no significant cytotoxicity
HepG2 cell line; read-out: HepG2 CC50, 72 h
  CC50: > 50000 nM
[5]
  Mouse Clint: 38 µL/min/mg
[6]
  Human Clint: 34 µL/min/mg
Solubility assay in PBS
  PBS solubility: 91 µM
[7]; IV (3.2) mg/kg
  AUC0-inf: 13.2 µM·h
  CL: 7.1 mL/min/kg
  MRT0-inf: 3.3 h
  T1/2: 2.3 h
  Vss: 1.4 L/kg
[7]; PO (13) mg/kg
  AUC0-inf: 33.5 µM·h
  Cmax: 6.8 µM
  F: 63%
  MRT0-inf: 3.9 h
  T1/2: 2.4 h
  Tmax: 1 h
[7]; PO (13) mg/kg, t = 24 h
  AUC0-t: 33.5 ^¶ µM*hr
P. falciparum Dd2; P. falciparum (Dd2), Blood stage
  EC50: 19 nM
P. falciparum Dd2; read-out: Pf, Dd2 EC50, blood stage
  EC50: 23 nM
P. falciparum Dd2; [8]
  EC50: 22 nM

## COc1ccc(NC(=O)N2CCCCN3[C@H](CO)[C@H](c4ccc(C#CC5CC5)cc4)[C@@H]3C2)cc1 [BRD5774]
P. falciparum Dd2; [8]
  EC50: 12200 nM

## O=C1C(O)=C([C@H]2CC[C@H](c3ccc(Cl)cc3)CC2)C(=O)c2ccccc21 [atovaquone, reference compound]
P. falciparum Dd2; Plasmodium falciparum, DD2
  EC90: 2 nM
